# Measured values published in ChEMBL document CHEMBL2417474, “Synthesis, antiproliferative and anti-inflammatory activities of some novel 6-aryl-2-(p-(methanesulfonyl)phenyl)-4,5-dihydropyridazi-3(2H)-ones” (Eur J Med Chem, 2013).
# What was measured:
# Type in all cases: functional
# K562 = assay: Growth inhibition of human K562 cells assessed as cell growth at 10 uM after 48 hrs by sulforhodamine B assay; details: K562, 48 h, read-out: Activity
# M14 = assay: Growth inhibition of human M14 cells assessed as cell growth at 10 uM after 48 hrs by sulforhodamine B assay; details: M14, 48 h, read-out: Activity
# MDA-MB-231 = assay: Growth inhibition of human MDA-MB-231 cells assessed as cell growth at 10 uM after 48 hrs by sulforhodamine B assay; details: MDA-MB-231, 48 h, read-out: Activity
# KM12 [1] = assay: Growth inhibition of human KM12 cells after 48 hrs by sulforhodamine B assay; details: KM12, 48 h
# How it was run: (§1)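 NCI 60-cell-line panel grown in RPMI-type medium with 5% fetal calf serum and 2 mM L-glutamine. Cells preincubated 24 h, then exposed continuously for 48 h to compound in DMSO at 10^-4 to 10^-8 M (five 10-fold levels). Growth read by SRB protein stain. GI50 is the concentration giving a 50% reduction in net protein increase relative to control cells.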
# HT-29 [2] = assay: Growth inhibition of human HT-29 cells after 48 hrs by sulforhodamine B assay; details: HT-29, 48 h; how it was run: as §1
# Malme-3M [3] = assay: Growth inhibition of human MALME-3M cells assessed as cell growth at 10 uM after 48 hrs by sulforhodamine B assay; details: read-out: Activity
# CCRF-CEM = assay: Growth inhibition of human CCRF-CEM cells assessed as cell growth at 10 uM after 48 hrs by sulforhodamine B assay; details: read-out: Activity
# MCF7 = assay: Growth inhibition of human MCF7 cells assessed as cell growth at 10 uM after 48 hrs by sulforhodamine B assay; details: MCF7, 48 h, read-out: Activity
# SK-OV-3 [4] = assay: Growth inhibition of human SKOV3 cells assessed as cell growth at 10 uM after 48 hrs by sulforhodamine B assay; details: SK-OV-3, 48 h, read-out: Activity
# Malme-3M [5] = assay: Growth inhibition of human MALME-3M cells after 48 hrs by sulforhodamine B assay; details: for CC50: read-out: LC50 (the source's name); how it was run: as §1
# DU-145 = assay: Growth inhibition of human DU145 cells after 48 hrs by sulforhodamine B assay; details: DU-145, 48 h; for CC50: read-out: LC50 (the source's name); how it was run: as §1
# HOP-62 = assay: Growth inhibition of human HOP62 cells after 48 hrs by sulforhodamine B assay; details: HOP-62, 48 h; for CC50: read-out: LC50 (the source's name); how it was run: as §1
# NCI-H23 = assay: Growth inhibition of human NCI-H23 cells after 48 hrs by sulforhodamine B assay; details: NCI-H23, 48 h; for CC50: read-out: LC50 (the source's name)
# How it was run: (§2)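 NCI 60-cell-line panel. Cells were grown in medium with 5% fetal calf serum and 2 mM L-glutamine, then preincubated 24 h in plates. Compounds were added from DMSO at five 10-fold concentrations from 100 to 0.01 µM and left on cells continuously for 48 h. Cell growth was read by sulforhodamine B protein stain. GI50 is the concentration that halves net protein increase relative to control cells.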
# KM12 [6] = assay: Growth inhibition of human KM12 cells assessed as cell growth at 10 uM after 48 hrs by sulforhodamine B assay; details: KM12, 48 h, read-out: Activity
# HCT-116 = assay: Growth inhibition of human HCT116 cells after 48 hrs by sulforhodamine B assay; details: HCT-116, 48 h; how it was run: as §1
# [7] = Growth inhibition of human NCI-ADR-RES cells after 48 hrs by sulforhodamine B assay; how it was run: as §2
# OVCAR-3 = assay: Growth inhibition of human OVCAR3 cells assessed as cell growth at 10 uM after 48 hrs by sulforhodamine B assay; details: OVCAR-3, 48 h, read-out: Activity
# NCI-H226 [8] = assay: Growth inhibition of human NCI-H226 cells after 48 hrs by sulforhodamine B assay; details: NCI-H226, 48 h; for CC50: read-out: LC50 (the source's name); how it was run: as §2
# 786-0 = assay: Growth inhibition of human 786-0 cells after 48 hrs by sulforhodamine B assay; details: 786-0, 48 h; how it was run: as §1
# MOLT-4 = assay: Growth inhibition of human MOLT4 cells assessed as cell growth at 10 uM after 48 hrs by sulforhodamine B assay; details: MOLT-4, 48 h, read-out: Activity
# LOX IMVI = assay: Growth inhibition of human LOXIMVI cells after 48 hrs by sulforhodamine B assay; details: for CC50: read-out: LC50 (the source's name); how it was run: as §1
# SF-295 = assay: Growth inhibition of human SF295 cells after 48 hrs by sulforhodamine B assay; details: SF-295, 48 h; how it was run: as §2
# HCT-15 = assay: Growth inhibition of human HCT15 cells after 48 hrs by sulforhodamine B assay; details: HCT-15, 48 h; how it was run: as §1
# IGROV-1 = assay: Growth inhibition of human IGROV1 cells after 48 hrs by sulforhodamine B assay; details: IGROV-1, 48 h; how it was run: as §1
# NCI-H226 [9] = assay: Growth inhibition of human NCI-H226 cells assessed as cell growth at 10 uM after 48 hrs by sulforhodamine B assay; details: NCI-H226, 48 h, read-out: Activity
# [10] = Growth inhibition of human HCC2998 cells after 48 hrs by sulforhodamine B assay; details: HCC 2998, 48 h; for CC50: read-out: LC50 (the source's name); how it was run: as §1
# OVCAR-8 = assay: Growth inhibition of human OVCAR8 cells assessed as cell growth at 10 uM after 48 hrs by sulforhodamine B assay; details: OVCAR-8, 48 h, read-out: Activity
# SK-MEL-2 = assay: Growth inhibition of human SK-MEL-2 cells after 48 hrs by sulforhodamine B assay; details: SK-MEL-2, 48 h; how it was run: as §2
# A498 = assay: Growth inhibition of human A498 cells after 48 hrs by sulforhodamine B assay; details: A498, 48 h; for CC50: read-out: LC50 (the source's name); how it was run: as §1
# HOP-92 = assay: Growth inhibition of human HOP92 cells assessed as cell growth at 10 uM after 48 hrs by sulforhodamine B assay; details: HOP-92, 48 h, read-out: Activity
# SK-OV-3 [11] = assay: Growth inhibition of human SKOV3 cells after 48 hrs by sulforhodamine B assay; details: SK-OV-3, 48 h; how it was run: as §2
# SNB-75 = assay: Growth inhibition of human SNB75 cells after 48 hrs by sulforhodamine B assay; details: SNB-75, 48 h; for CC50: read-out: LC50 (the source's name); how it was run: as §2
# HT-29 [12] = assay: Growth inhibition of human HT-29 cells assessed as cell growth at 10 uM after 48 hrs by sulforhodamine B assay; details: HT-29, 48 h, read-out: Activity
smiles,measurement,setting,value
Cc1cc(O)ccc1C1=NN(c2ccc(S(C)(=O)=O)cc2)C(=O)CC1,growth at 10 µM,K562,20.6%
same,growth at 10 µM,M14,49.2%
same,growth at 10 µM,MDA-MB-231,74.8%
same,GI50,KM12 [1],4.22 µM
same,LC50,KM12 [1],> 100 µM
same,TGI,KM12 [1],> 100 µM
same,GI50,HT-29 [2],3.7 µM
same,LC50 (50% lethal concentration),HT-29 [2],> 100 µM
same,TGI,HT-29 [2],32.3 µM
same,growth at 10 µM,Malme-3M [3],52.7%
same,growth at 10 µM,CCRF-CEM,69.7%
same,growth at 10 µM,MCF7,82.8%
same,growth at 10 µM,SK-OV-3 [4],85%
same,GI50,Malme-3M [5],5.37 µM
same,TGI,Malme-3M [5],> 100 µM
same,CC50,Malme-3M [5],> 100 µM
same,GI50,DU-145,24.7 µM
same,TGI,DU-145,> 100 µM
same,CC50,DU-145,> 100 µM
same,GI50,HOP-62,9.07 µM
same,TGI,HOP-62,> 100 µM
same,CC50,HOP-62,> 100 µM
same,GI50,NCI-H23,38.5 µM
same,TGI,NCI-H23,> 100 µM
same,CC50,NCI-H23,> 100 µM
same,growth at 10 µM,KM12 [6],47.6%
same,GI50,HCT-116,3.78 µM
same,LC50 (concentration killing 50% of cells),HCT-116,> 100 µM
same,TGI,HCT-116,> 100 µM
same,GI50,[7],3.26 µM
same,LC50,[7],> 100 µM
same,TGI,[7],> 100 µM
same,growth at 10 µM,OVCAR-3,65.1%
same,GI50,NCI-H226 [8],> 100 µM
same,TGI,NCI-H226 [8],> 100 µM
same,CC50,NCI-H226 [8],> 100 µM
same,GI50,786-0,92.5 µM
same,LC50,786-0,> 100 µM
same,TGI,786-0,> 100 µM
same,growth at 10 µM,MOLT-4,52.7%
same,GI50,LOX IMVI,7.25 µM
same,TGI,LOX IMVI,> 100 µM
same,CC50,LOX IMVI,> 100 µM
same,GI50,SF-295,2.87 µM
same,LC50 (concentration killing 50% of cells present at start),SF-295,> 100 µM
same,TGI,SF-295,12.4 µM
same,GI50,HCT-15,7.91 µM
same,LC50,HCT-15,> 100 µM
same,TGI,HCT-15,> 100 µM
same,GI50,IGROV-1,7.13 µM
same,LC50,IGROV-1,> 100 µM
same,TGI,IGROV-1,> 100 µM
same,growth at 10 µM,NCI-H226 [9],93.3%
same,GI50,[10],46.7 µM
same,TGI,[10],> 100 µM
same,CC50,[10],> 100 µM
same,growth at 10 µM,OVCAR-8,92.3%
same,GI50,SK-MEL-2,3.48 µM
same,LC50,SK-MEL-2,> 100 µM
same,TGI,SK-MEL-2,32.8 µM
same,GI50,A498,2.78 µM
same,TGI,A498,45.4 µM
same,CC50,A498,> 100 µM
same,growth at 10 µM,HOP-92,92.8%
same,GI50,SK-OV-3 [11],9.77 µM
same,LC50,SK-OV-3 [11],> 100 µM
same,TGI,SK-OV-3 [11],> 100 µM
same,GI50,SNB-75,5.53 µM
same,TGI,SNB-75,> 75.2 µM
same,CC50,SNB-75,> 100 µM
same,growth at 10 µM,HT-29 [12],38.9%
Cc1ccc(C2=NN(c3ccc(S(C)(=O)=O)cc3)C(=O)CC2)cc1,growth at 10 µM,K562,11.7%
same,growth at 10 µM,M14,10.2%
same,growth at 10 µM,MDA-MB-231,47.8%
same,GI50,KM12 [1],0.44 µM
same,LC50,KM12 [1],> 100 µM
same,TGI,KM12 [1],> 100 µM
same,GI50,HT-29 [2],0.33 µM
same,LC50 (50% lethal concentration),HT-29 [2],> 100 µM
same,TGI,HT-29 [2],10 µM
same,growth at 10 µM,Malme-3M [3],45.5%
same,growth at 10 µM,CCRF-CEM,14.9%
same,growth at 10 µM,MCF7,16.2%
same,growth at 10 µM,SK-OV-3 [4],19.9%
same,TGI,Malme-3M [5],> 100 µM
same,CC50,Malme-3M [5],> 100 µM
same,GI50,DU-145,2.91 µM
same,TGI,DU-145,> 100 µM
same,CC50,DU-145,> 100 µM
same,GI50,HOP-62,1.3 µM
same,TGI,HOP-62,> 100 µM
same,CC50,HOP-62,> 100 µM
same,GI50,NCI-H23,2.5 µM
same,TGI,NCI-H23,> 100 µM
same,CC50,NCI-H23,> 100 µM
same,growth at 10 µM,KM12 [6],35%
same,GI50,HCT-116,0.41 µM
same,LC50 (concentration killing 50% of cells),HCT-116,> 100 µM
same,TGI,HCT-116,> 100 µM
same,GI50,[7],0.27 µM
same,LC50,[7],> 100 µM
same,growth at 10 µM,OVCAR-3,-14.7%
same,GI50,NCI-H226 [8],0.43 µM
same,TGI,NCI-H226 [8],> 100 µM
same,CC50,NCI-H226 [8],> 100 µM
same,GI50,786-0,5.78 µM
same,LC50,786-0,> 100 µM
same,TGI,786-0,> 100 µM
same,growth at 10 µM,MOLT-4,20.1%
same,GI50,LOX IMVI,0.74 µM
same,TGI,LOX IMVI,> 100 µM
same,CC50,LOX IMVI,> 100 µM
same,GI50,SF-295,0.4 µM
same,LC50 (concentration killing 50% of cells present at start),SF-295,> 100 µM
same,TGI,SF-295,5.36 µM
same,GI50,HCT-15,0.61 µM
same,LC50,HCT-15,> 100 µM
same,TGI,HCT-15,> 100 µM
same,GI50,IGROV-1,0.83 µM
same,LC50,IGROV-1,> 100 µM
same,TGI,IGROV-1,> 100 µM
same,growth at 10 µM,NCI-H226 [9],77.6%
same,GI50,[10],2.75 µM
same,TGI,[10],> 100 µM
same,CC50,[10],> 100 µM
same,growth at 10 µM,OVCAR-8,31.8%
same,GI50,SK-MEL-2,0.43 µM
same,LC50,SK-MEL-2,> 100 µM
same,TGI,SK-MEL-2,> 100 µM
same,GI50,A498,0.14 µM
same,TGI,A498,1.6 µM
same,CC50,A498,> 100 µM
same,growth at 10 µM,HOP-92,60.9%
same,GI50,SK-OV-3 [11],1.15 µM
same,LC50,SK-OV-3 [11],> 100 µM
same,TGI,SK-OV-3 [11],20.7 µM
same,GI50,SNB-75,0.54 µM
same,TGI,SNB-75,> 9.25 µM
same,CC50,SNB-75,> 100 µM
same,growth at 10 µM,HT-29 [12],11.1%
